Test results published in PubChem BioAssay AID652163 (Broad Institute, 2013).
In all, about 360,000 compounds went through this assay and about 500 (0.14%) were called active.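 Rule for the calls: active = mean inhibition of at least 70% across replicates, with every replicate also reaching that level; inconclusive = mean inhibition reaches 70% but some replicates fall short; inactive = mean inhibition below 70%.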 Many of the other results were omitted from the sample, so actives are more common in it than they were.

Biological target: Protein S100-A4 (Homo sapiens) (UniProt P26447)
Assay: human S100A4 protein-peptide interaction blockers – biochemical, fluorescence polarization, TAMRA-MyoIIA peptide, primary screen (AID 652163)
Conditions: at 10.7 µM, hits give high values
Procedure, shortened: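 Test system: S100A4 monomer protein; Medium: HEPES pH 7.2 with CaCl2, KCl, NaCl, DTT, Triton; Probe or stimulus: TAMRA-labelled myosin IIA heavy-chain peptide probe, 5 nM; Doses: one dose per compound; Times: polarization read 5 min after assay mix addition, stable 5–60 min; Benchmarks: neutral control DMSO, positive control TFP.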

Chain of Protein S100-A4 (Homo sapiens) (P26447 whole entry, looked up): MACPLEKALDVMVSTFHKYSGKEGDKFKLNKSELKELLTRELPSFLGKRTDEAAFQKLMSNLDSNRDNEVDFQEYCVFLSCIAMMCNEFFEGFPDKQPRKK

inhibition, active:
C[C@@H]1CCCCO[C@@H](CN(C)C(=O)Cc2ccccc2)[C@H](C)CN([C@@H](C)CO)C(=O)c2cc(NC(=O)Nc3ccc4c(c3)OCO4)ccc2O1 121%
C[C@@H]1CN([C@H](C)CO)C(=O)c2cccc(NC(=O)c3ccncc3)c2O[C@@H]1CN(C)C 111%
COc1cccc2c1C(=O)c1c(O)c3c(c(O)c1C2=O)CC(O)(C(C)=NNC(=O)c1ccc(Cl)c(Cl)c1)CC3OC1CC(N)C(O)C(C)O1 (configuration not stated) 189%

inhibition, inactive:
COCC(=O)N1CC(=O)N2[C@H](CO)[C@@H](c3ccc(C#CC4CCCCC4)cc3)[C@@H]2C1 -8.44%
CN(C)C(=O)C[C@H]1C[C@@H]2c3cc(NC(=O)NC4CCCCC4)ccc3O[C@@H]2[C@@H](CO)O1 12.2%
CN(C)C(=O)[C@@H]1[C@@H](CO)[C@@H]2Cn3c(ccc(C4=CCCC4)c3=O)[C@H]1N2Cc1ccccn1 6.14%
CC(C)CC#Cc1ccc([C@H]2[C@H]3CN(C(=O)c4cnccn4)CC(=O)N3[C@H]2CO)cc1 1.39%
C[C@@H]1CN([C@@H](C)CO)C(=O)c2cccc(NC(=O)Nc3ccc(F)cc3)c2O[C@@H]1CN(C)Cc1ccc(C(=O)O)cc1 16.9%
CCCNC(=O)Nc1ccc2c(c1)OC[C@H](C)N(C(=O)C1CCC1)C[C@H](C)[C@@H](OC)CN(C)C2=O -7.21%
O=C(C[C@H]1CC[C@@H]2[C@H](COC[C@H](O)CN2CCC(F)(F)F)O1)NCC1CC1 -3.95%
CC(C)NC(=O)N(C)C[C@H]1Oc2ccc(NS(C)(=O)=O)cc2CC(=O)N([C@@H](C)CO)C[C@@H]1C 6.04%
C[C@@H]1CN([C@@H](C)CO)C(=O)c2cc(C3=CCCC3)cnc2O[C@H]1CN(C)Cc1ccccc1F 0.298%
Cc1noc(C)c1S(=O)(=O)N(C)C[C@@H]1OCCCC[C@@H](C)Oc2ccc(NS(=O)(=O)c3ccccc3)cc2C(=O)N([C@H](C)CO)C[C@@H]1C -6.41%
O=C(N[C@@H]1CC[C@@H](CC(=O)N2CCc3ccccc3C2)O[C@@H]1CO)C1CCOCC1 13.9%
CCC(=O)N1C[C@H](C)[C@H](OC)CN(C)C(=O)c2ccc(NC(=O)Nc3cccc(F)c3)cc2OC[C@@H]1C -17.6%
O=C(C[C@H]1C[C@H]2c3cc(NC(=O)Nc4ccccc4)ccc3O[C@H]2[C@H](CO)O1)NC1CCCC1 -3.39%
C[C@H]1CN([C@@H](C)CO)C(=O)c2cc(-c3cccc(F)c3)cnc2O[C@@H]1CN(C)C(=O)c1ccccn1 1.67%
COCC#Cc1cnc2c(c1)C(=O)N([C@@H](C)CO)C[C@@H](C)[C@H](CN(C)C(=O)Nc1ccccc1OC)O2 5.05%
Cn1cnc(S(=O)(=O)N2C[C@@H](O)COC[C@@H]3O[C@H](CC(=O)NC4CCC4)CC[C@H]32)c1 0.326%
COc1cccc(C#Cc2cnc3c(c2)C(=O)N([C@@H](C)CO)C[C@H](C)[C@H](CN(C)CC2CC2)O3)c1 -46.8%
CCCNC(=O)N1[C@@H]2CN(C)c3ccccc3[C@@H]2[C@@H]1CO 7.1%
